Results on 42 compounds are retold here after ChEMBL document CHEMBL1221391, “Identification of novel antitubercular compounds through hybrid virtual screening approach” (Bioorg Med Chem, 2010).

In this experiment the test system is Mycobacterium tuberculosis. The experiment in a line: Antitubercular activity against Mycobacterium tuberculosis H37Rv after 7 days. Conditions: 168 h. It is filed as functional, organism-based. The procedure, abridged: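 MABA in 7H9 broth with 0.2% glycerol, 1.0 g/l Casitone, 10% OADC and 0.05% Tween 80, grown to OD600 0.4. Culture diluted 1:50 to give 2 × 10^5 CFU/ml. Twofold serial dilutions made from DMSO stock. Incubated 37 °C for 7 days, then alamar blue added and read after 24 h. MIC is the lowest concentration preventing the blue-to-pink change. Rifampicin reference.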

Structures are written as SMILES. Converted amounts (≈) assume the structure as drawn.

Take `Cc1ccc(NC(=O)C2CC(=O)N(CCc3c[nH]c4ccc(Cl)cc34)C2)cc1` (stereo not drawn): the MIC (commonly the lowest concentration that inhibits growth of the organism) is 80.8 µM (≈ 32 µg/mL).
Regarding `Cc1[nH]c2cc(C(=O)N3CCN(Cc4ccccc4)CC3)ccc2c1C`, 368 µM (≈ 128 µg/mL) was the least that counted as inhibitory (MIC).
`COc1cccc(CNC(=O)CN2CCCN(Cc3ccc(Cl)cc3)S2(=O)=O)c1` showed an MIC of 146 µM (≈ 64 µg/mL).
Regarding `Cc1oc(-c2ccccc2)nc1CN1CCN(C(=O)c2ccccc2)CC1`, the MIC amounted to 187 µM (≈ 67.8 µg/mL).
Still for that read-out and setting: the figure for `O=C(C1CC(=O)N(C2CCCC2)C1)N1CCC(Cc2ccccc2)CC1` (stereo not drawn) is 361 µM (≈ 128 µg/mL).
Consider `O=C(NCc1ccc(F)cc1)C1CC(=O)N(C2CCCCCCC2)C1` (stereo not drawn), for which the MIC came to 369 µM (≈ 128 µg/mL). The MIC values of the last two compounds are within 1.5-fold of each other.
Compound `O=C(c1ccc(F)cc1)N1CCN(C2c3ccccc3-c3ccccc32)CC1` gave an MIC of 85.9 µM (≈ 32 µg/mL).
Regarding `O=C(c1cccs1)N1CCN(C2c3ccccc3-c3ccccc32)CC1`, the MIC is 355 µM (≈ 128 µg/mL).
Compound `CCCCCCCc1ccc(C(=O)Oc2ccc([N+](=O)[O-])cc2)cc1` had an MIC of 187 µM (≈ 64 µg/mL).
`Cc1ccc(OC(=O)c2ccc(Cl)cc2)cc1` showed an MIC of 259 µM (≈ 64 µg/mL).
The same measure, in the same setting: the figure for `CCCCCCc1ccc(C(=O)Oc2ccc(Cl)cc2)cc1` is 202 µM (≈ 64 µg/mL).
The compound `Cc1ccc(C(=O)CC(=O)c2ccc(Cl)cc2)c(O)c1` returned an MIC of 13.8 µM (≈ 4 µg/mL).
The same measure, in the same setting: the figure for `CCc1ccc(C(=O)Oc2cccnc2)cc1` is 563 µM (≈ 128 µg/mL); for `CCCCCc1ccc(OC(=O)c2ccc(Cl)cc2)cc1` it is 106 µM (≈ 32 µg/mL); for `O=C(Nc1ccccc1O)c1ccc(Oc2ccc([N+](=O)[O-])cc2)cc1` it is 5.7 µM (≈ 2 µg/mL).
In turn, `Cc1ccc(/N=C/c2cc(Cc3ccccc3Cl)ccc2O)c(O)c1` came in with an MIC of 182 µM (≈ 64 µg/mL).
The compound `O=C1c2ccc(Oc3cccc([N+](=O)[O-])c3)cc2C(=O)N1c1ccccc1O` registered an MIC of 85 µM (≈ 32 µg/mL).
`Oc1cccc(Oc2c(F)c(F)nc(F)c2F)c1`: the minimal inhibitory concentration (MIC) worked out at 247 µM (≈ 64 µg/mL).
In turn, `CCc1ccc(O)c(/N=C/c2cc(Cl)cc(Cl)c2O)c1` registered an MIC of 206 µM (≈ 64 µg/mL).
Take `O=[N+]([O-])c1ccc(Oc2cc(C(F)(F)F)ccc2Cl)cc1O`: the MIC stood at 384 µM (≈ 128 µg/mL).
`S=C(c1ccc(Br)cc1)N1CCN(Cc2ccccc2)CC1`: the MIC is 85.2 µM (≈ 32 µg/mL).
Take `Cc1ccc(S(=O)(=O)N2CCN(C(=O)c3ccc(Br)cc3)CC2)cc1`: inhibition of growth (MIC) required 302 µM (≈ 128 µg/mL).
Same read-out and setting: in the case of `Cc1ccc(C(=O)N2CCN(S(=O)(=O)c3ccccc3)CC2)cc1` it was 372 µM (≈ 128 µg/mL); in that of `O=C(Nc1ccc(C(F)(F)F)cc1)NC1CC(=O)N(C2CCCC2)C1` (stereo not drawn), 180 µM (≈ 64 µg/mL).
For the compound `CCCCCc1ccc(Oc2ccccc2)c(O)c1`, it took 17 nM to reach half-maximal inhibition (IC50) and it took 3.5 µM (≈ 0.897 µg/mL) to inhibit growth (MIC).
Take `CCCCCCCCCCCCCCc1ccc(Oc2ccccc2)c(O)c1`: half-maximal inhibition (IC50) required 150 nM and the MIC is 460 µM (≈ 176 µg/mL).
For `CN(C(=O)C1CC(=O)N(C2CCCCCC2)C1)c1cc(-c2ccccc2)c(O)c(-c2ccccc2)c1` (stereo not drawn), it took 360 nM to reach half-maximal inhibition (IC50) and the MIC was greater than 125 µM.
In turn, `O=C(CCN1C(=O)c2ccccc2C1=O)N1CCN(C(c2ccccc2)c2ccccc2)CC1` displayed an MIC of 141 µM (≈ 64 µg/mL).
Regarding `Cc1ccc(C(=O)N2CCN(c3cccc(Cl)c3)CC2)cc1C`, the IC50 (usually the concentration that inhibits the measured activity by half) was 990 nM and the MIC is greater than 125 µM.
`O=C(c1ccccc1)N1CCN(C2c3ccccc3-c3ccccc32)CC1` showed an IC50 of 90 nM and an MIC greater than 125 µM.
The compound `Oc1cc(CCCc2ccccc2)ccc1Oc1ccc(Cl)cc1Cl` displayed an IC50 of 50 nM and an MIC of 50 µM (≈ 18.7 µg/mL).
In turn, `Oc1cc(CCc2ccccc2)ccc1Oc1ccc(Cl)cc1Cl` came in with an IC50 of 21 nM and an MIC of 52 µM (≈ 18.7 µg/mL).
The compound `CC(C)Cc1ccc(Oc2ccc(Cl)cc2Cl)c(O)c1` came in with a half-inhibitory concentration (IC50) of 96 nM and a minimal inhibitory concentration (MIC) of 60 µM (≈ 18.7 µg/mL).
On to `CCCCCCc1ccc(Oc2ccccc2)c(O)c1`, for which inhibition was half-maximal at 11 nM (IC50) and it took 7.8 µM (≈ 2.11 µg/mL) to inhibit growth (MIC).
Turning to `O=C(Nc1cc(Br)cc(C(F)(F)F)c1)C1CC(=O)N(C2CCCCC2)C1` (stereo not drawn), the midpoint of inhibition, the IC50, lay at 850 nM and the minimal inhibitory concentration (MIC) stood at 62.5 µM (≈ 27.1 µg/mL).
Consider `Cc1ccc(C(=O)N2CCN(C3c4ccccc4-c4ccccc43)CC2)cc1`, for which the half-maximal inhibitory concentration (IC50) was found to be 400 nM and the minimal inhibitory concentration (MIC) is greater than 125 µM.
On to `CCCCc1ccc(Oc2ccc(Cl)cc2Cl)c(O)c1`, for which the IC50 stood at 91 nM and the MIC stood at 30 µM (≈ 9.34 µg/mL).
For the compound `Oc1cc(Cc2ccccc2)ccc1Oc1ccc(Cl)cc1Cl`, the half-inhibitory concentration (IC50) turned out to be 51 nM and the minimal inhibitory concentration (MIC) was found to be 27 µM (≈ 9.32 µg/mL).
In turn, `CN(Cc1c2ccccc2cc2ccccc12)C(=O)C1CC(=O)N(C2CCCCCCC2)C1` (stereo not drawn) came in with an IC50 of 320 nM and an MIC of 62.5 µM (≈ 27.7 µg/mL).
The compound `CN(Cc1c2ccccc2cc2ccccc12)C(=O)C1CC(=O)N(C2CC3CCC2C3)C1` (stereo not drawn) returned an IC50 of 460 nM and an MIC of 125 µM (≈ 53.3 µg/mL).
On to `CCCCCCCCc1ccc(Oc2ccccc2)c(O)c1`, for which the IC50 came to 5 nM and it took 6.4 µM (≈ 1.91 µg/mL) to inhibit growth (MIC).
`CO[C@H]1/C=C/O[C@@]2(C)Oc3c(C)c(O)c4c(O)c(c(/C=N/N5CCN(C)CC5)c(O)c4c3C2=O)NC(=O)/C(C)=C\C=C\[C@H](C)[C@H](O)[C@@H](C)[C@@H](O)[C@@H](C)[C@H](OC(C)=O)[C@@H]1C` [RIFAMPIN] came in with a minimal inhibitory concentration (MIC) of 0.01 µM (≈ 0.00823 µg/mL). In other words, the double-digit nanomolar range.
